Ends that are not written are not given here. Lumi4(Tb) = Lumi4(Tb) terbium luminescent complex
Assays:
MDCKII cells [1] = type: cell-based, canine; conditions: summary of microscopic observations at higher concentrations
In short: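 MDCKII cells were incubated 30 min at 37 °C in DMEM with FBS, or serum-free, with Tb3+ complex–peptide conjugates at 5, 20 or 60 μM. In one condition, 5 μM conjugate was combined with 30 μM unconjugated Arg9. Live cells were imaged by time-gated luminescence microscopy (10 μs delay, λex 365 nm, λem 540 ± 10 nm) to score punctate versus diffuse cytoplasmic/nuclear distribution.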

MDCKII cells [2] = test system: MDCKII cells

Substance | mechanism of delivery mediated by the CPP (MDCKII cells [1]) | intracellular disulfide reduction observed microscopically (MDCKII cells [2]) | fluorescein signal distribution immediately after washing (MDCKII cells [2]; MDCKII cells, 17 (10 μM), serum-free medium, 10 min, 37 °C, continuous wave fluorescence) | fluorescein signal distribution 2 h post-wash (MDCKII cells [2]; MDCKII cells, 17 (10 μM), serum-free medium, 10 min, imaged 2 h post-wash) | Tb3+-to-fluorescein LRET emission ratio (520 nm/540 nm), 2 h post-wash versus immediate (MDCKII cells [2]; MDCKII cells, nuclear region, 17 (10 μM), 4 separate experiments)
17: cysteine amide-linked heterodimer of Lumi4 and TEGTMP coupled via a disulfide bond to the peptide Cys-TAT(47–57)-Lys(FAM) [compound 17] | non-endocytic, cytoplasmic delivery | its disulfide bond is reduced in the cytoplasm and nucleus | primarily diffuse throughout the cytoplasm and nucleus | punctate staining pattern predominant | significantly reduced
3: an N-terminal fusion of Lumi4(Tb) to Tat (49–57) ({Lumi4(Tb)}-RKKRRQRRR; UniProt P04608 49-57, looked up, fragment) [compound 3] | non-endocytic, cytoplasmic delivery |  |  |  | 

— article PMC3729426 (Chemistry (Weinheim an der Bergstrasse, Germany), 2012)
